From ChEMBL document CHEMBL1157486, “2-Substituted-16-ene-22-thia-1alpha,25-dihydroxy-26,27-dimethyl-19-norvitamin D3 analogs: Synthesis, biological evaluation, and crystal structure” (Bioorg Med Chem, 2008) come the findings set out here.

“And” between values parts separate entries of the source, which are not always exact repeats. Equal values may be shown once.

The target of test [1] is T1, Vitamin D3 receptor (Rattus norvegicus) (UniProt P13053).
T1 sequence (whole entry): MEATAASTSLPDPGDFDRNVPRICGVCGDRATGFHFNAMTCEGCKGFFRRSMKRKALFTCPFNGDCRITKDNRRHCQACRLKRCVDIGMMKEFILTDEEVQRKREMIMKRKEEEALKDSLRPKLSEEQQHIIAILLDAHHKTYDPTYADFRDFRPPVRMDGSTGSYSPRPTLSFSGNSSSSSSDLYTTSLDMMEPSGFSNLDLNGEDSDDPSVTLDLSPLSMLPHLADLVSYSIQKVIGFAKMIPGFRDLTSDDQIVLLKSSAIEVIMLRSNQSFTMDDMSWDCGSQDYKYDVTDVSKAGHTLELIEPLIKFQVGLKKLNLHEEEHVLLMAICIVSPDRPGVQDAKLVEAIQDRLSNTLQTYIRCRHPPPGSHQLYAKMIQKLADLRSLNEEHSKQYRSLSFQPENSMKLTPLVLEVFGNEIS
Put plainly: Displacement of [3H]1-alpha,25-(OH)2D3 from rat recombinant VDR expressed in Escherichia coli BL21 (DE3). In outline: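 Rat VDR-LBD lysate (sonicated cells) diluted ~1000-fold in 50 mM Tris pH 7.5 with 100 mM KCl, 5 mM DTT, 0.5% CHAPS and BSA 100 µg/mL. Ligand in EtOH preincubated 1 h at room temperature, then [3H]1α,25-(OH)2D3 (~5000 dpm) added for 18 h at 4 °C. Free ligand removed with dextran-coated charcoal, and bound fraction counted by scintillation. At least twice in duplicate.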
Background: In a radioligand displacement assay an active substance lowers the binding of a labelled ligand.

For test [2], the target named is Vitamin D3 receptor (Homo sapiens) (UniProt P11473). The test can be described thus: Increase in human VDR-mediated transcriptional activity in african green monkey COS7 cells after 24 hrs by luciferase assay.
The next test has as its system Bone marrow cell. The test can be described thus: Effect on osteoclast formation in ddY mouse bone marrow cells co cultured with […] after 7 days.
[3] abbreviates: Mus musculus, ddY, Bone marrow cell, 168 h.

For the compound `CCC(O)(CC)CS[C@H](C)C1=CC[C@H]2/C(=C/C=C3C[C@@H](O)C(C)(O)[C@H](O)C3)CCC[C@]12C` (stereo partly specified), in test [1], the Activity was 12% and 0.5%.
For the compound `[H][C@@]12CC=C([C@@H](C)SCC(O)(CC)CC)[C@@]1(C)CCC/C2=C\C=C1\C[C@@H](O)[C@H](OCCO)[C@H](O)C1` (stereo partly specified), the EC50 in test [2] came to 0.115 nM; in the test with Bone marrow cell (bone marrow cell), 0.43 nM.
As to `CCC(O)(CC)CSC(C)C1=CCC2/C(=C/C=C3C[C@@H](O)C(=CCO)[C@H](O)C3)CCC[C@]12C` (stereo partly specified) [listing 1 of 2 here], in test [2], the EC50 is 0.085 nM.
With `[H][C@@]12CC=C([C@@H](C)SCC(O)(CC)CC)[C@@]1(C)CCC/C2=C\C=C1/C[C@@H](O)[C@H](OCCO)[C@H](O)C1` (stereo partly specified), the EC50 in test [2] was 0.024 nM; in the test on Bone marrow cell (setting [3]) it was 0.22 nM.
Take `CCC(O)(CC)CS[C@H](C)C1=CC[C@H]2/C(=C/C=C3C[C@@H](O)C(=CCO)[C@H](O)C3)CCC[C@]12C` [listing 1 of 2 here]: the EC50 in test [2] was found to be 0.029 nM.
`[H][C@@]12CC=C([C@@H](C)SCC(O)(CC)CC)[C@@]1(C)CCC/C2=C\C=C1\C[C@@H](O)[C@@](C)(O)[C@H](O)C1` (stereo partly specified) returned an EC50 in test [2] of 0.12 nM.
For the compound `CCC(O)(CC)CS[C@H](C)C1=CC[C@H]2/C(=C/C=C3C[C@@H](O)C(=CCO)[C@H](O)C3)CCC[C@]12C` [listing 2 of 2 here], the EC50 in test [2] was determined as 0.2 nM.
`CCC(O)(CC)CS[C@@H](C)C1=CC[C@H]2/C(=C/C=C3C[C@@H](O)C[C@H](O)C3)CCC[C@]12C`: the Activity in test [1] turned out to be 60%.
Consider `CCC(O)(CC)CSC(C)C1=CCC2/C(=C/C=C3/C[C@@H](O)[C@H](OCCO)[C@H](O)C3)CCC[C@]12C` (stereo partly specified), for which the half-maximal effective concentration (EC50) in test [2] is 0.027 nM; with Bone marrow cell (bone marrow cell) it was 0.04 nM.
For the compound `C=C1/C(=C\C=C2/CCC[C@]3(C)[C@@H]([C@H](C)CCCC(C)(C)O)CC[C@@H]23)C[C@@H](O)C[C@@H]1O` [CALCITRIOL], the concentration for a half-maximal effect (EC50) in the test on Bone marrow cell (setting [3]) worked out at 2 nM. In test [1], the Activity stood at 100%.
As to `CCC(O)(CC)CCCS[C@H](C)C1=CC[C@H]2/C(=C/C=C3C[C@@H](O)C[C@H](O)C3)CCC[C@]12C`, the Activity in test [1] is 8%.
For the compound `CCC(O)(CC)CCS[C@@H](C)C1=CC[C@H]2/C(=C/C=C3C[C@@H](O)C[C@H](O)C3)CCC[C@]12C`, the Activity in test [1] came to 100%.
`CCC(O)(CC)CCCS[C@@H](C)C1=CC[C@H]2/C(=C/C=C3C[C@@H](O)C[C@H](O)C3)CCC[C@]12C`: the Activity in test [1] came to 100%.
Same read-out and setting: the same measure for `CCC(O)(CC)CCS[C@H](C)C1=CC[C@H]2/C(=C/C=C3C[C@@H](O)C[C@H](O)C3)CCC[C@]12C`: 4%.
Turning to `CCC(O)(CC)CSC(C)C1=CCC2/C(=C/C=C3/C[C@@H](O)[C@](C)(O)[C@H](O)C3)CCC[C@]12C` (stereo partly specified), in test [2], the EC50 amounted to 1.9 nM.
On the same count and under the same terms, in the case of `CCC(O)(CC)CSC(C)C1=CCC2/C(=C/C=C3C[C@@H](O)C(=CCO)[C@H](O)C3)CCC[C@]12C` (stereo partly specified) [listing 2 of 2 here] it was 0.026 nM.
`CCC(O)(CC)CSC(C)C1=CCC2/C(=C/C=C3\C[C@@H](O)[C@](C)(O)[C@H](O)C3)CCC[C@]12C` (stereo partly specified): the EC50 in test [2] came out at 0.017 nM.
As for `CCC(O)(CC)CS[C@H](C)C1=CC[C@H]2/C(=C/C=C3C[C@@H](O)C[C@H](O)C3)CCC[C@]12C`, the Activity in test [1] is 6%.
As for `CCC(O)(CC)CSC(C)C1=CCC2/C(=C/C=C3\C[C@@H](O)[C@H](OCCO)[C@H](O)C3)CCC[C@]12C` (stereo partly specified), the concentration giving a half-maximal response (EC50) in test [2] stood at 0.0021 nM; in the test on Bone marrow cell (setting [3]) it was 0.035 nM.
For `CCC(O)(CC)CSC(C)C1=CCC2/C(=C/C=C3C[C@@H](O)C(C)(O)[C@H](O)C3)CCC[C@]12C` (stereo partly specified), the Activity in test [1] is 18% and 1%.
In turn, `[H][C@@]12CC=C([C@@H](C)SCC(O)(CC)CC)[C@@]1(C)CCC/C2=C\C=C1/C[C@@H](O)[C@@](C)(O)[C@H](O)C1` (stereo partly specified) had an EC50 in test [2] of 4.5 nM.

As usually defined, the EC50 is the midpoint of the concentration-response curve.
